# Test results from ChEMBL document CHEMBL1152942, “Chemistry of renieramycins. Part 8: synthesis and cytotoxicity evaluation of renieramycin M-jorunnamycin A analogues” (Bioorg Med Chem, 2009).
# Activity calls are given as the source filed them. The rule behind the calls is not given here.
# How the values were obtained:
# Type in all cases: functional, cell-based
# HCT-116 [1] = experiment: Cytotoxicity against human HCT116 cells after 3 days by MTT assay
# In short: (§1)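 HCT116 colon carcinoma cells were seeded at 1500 cells/well 24 h before treatment. They were exposed to threefold serial dilutions from 100 nM to 0.41 nM, with under 1% DMSO final (20 mM DMSO stocks), for 3 days. Growth was read by MTT absorbance at 540 nm. IC50 was taken as 50% growth inhibition relative to untreated controls, in triplicate.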
# MDA-MB-435 = experiment: Cytotoxicity against human MDA-MB-435 cells after 3 days by MTT assay
# QG-56 = experiment: Cytotoxicity against human QG56 cells at 1.4 to 100 nM after 3 days by MTT assay
# HCT-116 [2] = experiment: Cytotoxicity against human HCT116 cells at 1.4 to 100 nM after 3 days by MTT assay; in short: as §1
Compound,"IC50 (HCT-116 [1]; Homo sapiens, HCT-116, 72 h) [µM]","IC50 (MDA-MB-435; Homo sapiens, MDA-MB-435, 72 h) [µM]",also measured
COC1=C(C)C(=O)C2=C(C1=O)[C@@H]1[C@@H]3CC4=C(C(=O)C(OC)=C(C)C4=O)[C@H](COC(=O)C4=CCCCC4)N3[C@@H](C#N)[C@H](C2)N1C,0.049,0.029,
CCCCCC(=O)OC[C@H]1C2=C(C[C@H]3[C@H]4C5=C(C[C@@H]([C@H](C#N)N13)N4C)C(=O)C(C)=C(OC)C5=O)C(=O)C(C)=C(OC)C2=O,0.1,0.04,
COC1=C(C)C(=O)C2=C(C1=O)[C@@H]1[C@@H]3CC4=C(C(=O)C(OC)=C(C)C4=O)[C@H](COC(C)=O)N3[C@@H](C#N)[C@H](C2)N1C [CYANOJORUMYCIN],0.0032,0.0014,
COC1=C(C)C(=O)C2=C(C1=O)[C@@H]1[C@@H]3CC4=C(C(=O)C(OC)=C(C)C4=O)[C@H](COC(=O)c4ccnc5ccccc45)N3[C@@H](C#N)[C@H](C2)N1C,0.01,0.0041,
COC1=C(C)C(=O)C2=C(C1=O)[C@@H]1[C@@H]3CC4=C(C(=O)C(OC)=C(C)C4=O)[C@H](CO)N3[C@@H](C#N)[C@H](C2)N1C [JOURNNAMYCIN A],0.13,0.29,Activity (QG-56): Active
COC1=C(C)C(=O)C2=C(C1=O)[C@@H]1[C@@H]3CC4=C(C(=O)C(OC)=C(C)C4=O)[C@H](COC(=O)c4ccccn4)N3[C@@H](C#N)[C@H](C2)N1C,0.0033,0.0014,
CCC(C)C(=O)OC[C@H]1C2=C(C[C@H]3[C@H]4C5=C(C[C@@H]([C@H](C#N)N13)N4C)C(=O)C(C)=C(OC)C5=O)C(=O)C(C)=C(OC)C2=O (mixture of isomers),0.033,0.012,
COC1=C(C)C(=O)C2=C(C1=O)[C@@H]1[C@@H]3CC4=C(C(=O)C(OC)=C(C)C4=O)[C@H](COC(=O)c4cnc5ccccc5c4)N3[C@@H](C#N)[C@H](C2)N1C,0.01,0.0038,
COC1=C(C)C(=O)C2=C(C1=O)[C@@H]1[C@@H]3CC4=C(C(=O)C(OC)=C(C)C4=O)[C@H](COC(=O)C4CCCC4)N3[C@@H](C#N)[C@H](C2)N1C,0.093,0.03,
COC1=C(C)C(=O)C2=C(C1=O)[C@@H]1[C@@H]3CC4=C(C(=O)C(OC)=C(C)C4=O)[C@H](COC(=O)C4CC=CC4)N3[C@@H](C#N)[C@H](C2)N1C,0.033,0.013,
COC1=C(C)C(=O)C2=C(C1=O)[C@@H]1[C@@H]3CC4=C(C(=O)C(OC)=C(C)C4=O)[C@H](COC(=O)C4CC=CCC4)N3[C@@H](C#N)[C@H](C2)N1C (mixture of isomers),0.043,0.027,
CCCC(=O)OC[C@H]1C2=C(C[C@H]3[C@H]4C5=C(C[C@@H]([C@H](C#N)N13)N4C)C(=O)C(C)=C(OC)C5=O)C(=O)C(C)=C(OC)C2=O,0.034,0.012,
COC1=C(C)C(=O)C2=C(C1=O)[C@@H]1[C@@H]3CC4=C(C(=O)C(OC)=C(C)C4=O)[C@H](COC(=O)c4ccc(Br)cc4)N3[C@@H](C#N)[C@H](C2)N1C,0.038,0.013,
COC1=C(C)C(=O)C2=C(C1=O)[C@@H]1[C@@H]3CC4=C(C(=O)C(OC)=C(C)C4=O)[C@H](COC(=O)c4ccc([N+](=O)[O-])cc4)N3[C@@H](C#N)[C@H](C2)N1C,0.026,0.0094,
COC1=C(C)C(=O)C2=C(C1=O)[C@@H]1[C@@H]3CC4=C(C(=O)C(OC)=C(C)C4=O)[C@H](COC(=O)c4ccc(OC)cc4)N3[C@@H](C#N)[C@H](C2)N1C,0.026,0.0089,
COC1=C(C)C(=O)C2=C(C1=O)[C@@H]1[C@@H]3CC4=C(C(=O)C(OC)=C(C)C4=O)[C@H](COC(C)=O)N3[C@@H](O)[C@H](C2)N1C,,,Activity (QG-56): Active; Activity (HCT-116 [2]): Active
COC1=C(C)C(=O)C2=C(C1=O)[C@@H]1[C@@H]3CC4=C(C(=O)C(OC)=C(C)C4=O)[C@H](COC(=O)C=C(C)C)N3[C@@H](C#N)[C@H](C2)N1C,0.027,0.011,
COC1=C(C)C(=O)C2=C(C1=O)[C@@H]1[C@@H]3CC4=C(C(=O)C(OC)=C(C)C4=O)[C@H](COC(=O)C4=CCCC4)N3[C@@H](C#N)[C@H](C2)N1C,0.033,0.013,
COC1=C(C)C(=O)C2=C(C1=O)[C@@H]1[C@@H]3CC4=C(C(=O)C(OC)=C(C)C4=O)[C@H](COC(=O)c4ccc5ccccc5n4)N3[C@@H](C#N)[C@H](C2)N1C,0.011,0.0042,
COC1=C(C)C(=O)C2=C(C1=O)[C@@H]1[C@@H]3CC4=C(C(=O)C(OC)=C(C)C4=O)[C@H](COC(=O)c4ccncc4)N3[C@@H](C#N)[C@H](C2)N1C,0.01,0.0044,
COC1=C(C)C(=O)C2=C(C1=O)[C@@H]1[C@@H]3CC4=C(C(=O)C(OC)=C(C)C4=O)[C@H](COC(=O)C(C)C)N3[C@@H](C#N)[C@H](C2)N1C,0.022,0.01,
COC1=C(C)C(=O)C2=C(C1=O)[C@@H]1[C@@H]3CC4=C(C(=O)C(OC)=C(C)C4=O)[C@H](COC(=O)c4ccccc4OC)N3[C@@H](C#N)[C@H](C2)N1C,0.034,0.011,
COC1=C(C)C(=O)C2=C(C1=O)[C@@H]1[C@@H]3CC4=C(C(=O)C(OC)=C(C)C4=O)[C@H](COC(=O)CCCl)N3[C@@H](C#N)[C@H](C2)N1C,0.016,0.012,
COC1=C(C)C(=O)C2=C(C1=O)[C@@H]1[C@@H]3CC4=C(C(=O)C(OC)=C(C)C4=O)[C@H](COC(=O)c4ccccc4)N3[C@@H](C#N)[C@H](C2)N1C,0.025,0.0086,
CC=C(C)C(=O)OC[C@H]1C2=C(C[C@H]3[C@H]4C5=C(C[C@@H]([C@H](C#N)N13)N4C)C(=O)C(C)=C(OC)C5=O)C(=O)C(C)=C(OC)C2=O [RENIERAMYCIN M],,,IC50 (HCT-116 [1]; hct-116): 0.034 µM; IC50 (MDA-MB-435; mda-mb-435): 0.011 µM
COC1=C(C)C(=O)C2=C(C1=O)[C@@H]1[C@@H]3CC4=C(C(=O)C(OC)=C(C)C4=O)[C@H](COC(=O)c4cccnc4)N3[C@@H](C#N)[C@H](C2)N1C,0.0079,0.0035,
COC1=C(C)C(=O)C2=C(C1=O)[C@@H]1[C@@H]3CC4=C(C(=O)C(OC)=C(C)C4=O)[C@H](COC=O)N3[C@@H](C#N)[C@H](C2)N1C,0.038,0.038,
C/C=C(/C)C(=O)OC[C@H]1C2=C(C[C@H]3[C@H]4C5=C(C[C@@H]([C@H](C#N)N13)N4C)C(=O)C(C)=C(OC)C5=O)C(=O)C(C)=C(OC)C2=O [RENIERAMYCIN M],,,IC50 (HCT-116 [1]; hct-116): 0.0094 µM; IC50 (MDA-MB-435; mda-mb-435): 0.0038 µM
CCC(=O)OC[C@H]1C2=C(C[C@H]3[C@H]4C5=C(C[C@@H]([C@H](C#N)N13)N4C)C(=O)C(C)=C(OC)C5=O)C(=O)C(C)=C(OC)C2=O [JORUNNAMYCIN C],0.011,0.0042,Activity (QG-56): Active
